Laboratory results taken from ChEMBL document CHEMBL4312003, “Optimization of biaryloxazolidinone as promising antibacterial agents against antibiotic-susceptible and antibiotic-resistant gram-positive bacteria” (Eur J Med Chem, 2020).
Converted amounts (≈) assume the structure as drawn.

Experiments:
Staphylococcus aureus [1] = experiment: Potency index, ratio of rade-zolid MIC to compound MIC for antibacterial activity against methicillin-sensitive Staphylococcus aureus by CLSI protocol based broth liquid microdilution method; format: functional
Staphylococcus aureus [2] = experiment: Potency index, ratio of rade-zolid MIC to compound MIC for antibacterial activity against Staphylococcus aureus ATCC 29213 by CLSI protocol based broth liquid microdilution method; format: functional
Staphylococcus aureus [3] = experiment: Antibacterial activity against methicillin-sensitive Staphylococcus aureus assessed as complete reduction in bacterial cell growth by CLSI protocol based broth liquid microdilution method; format: functional
Procedure, shortened: (§1)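 Broth liquid microdilution per CLSI guidelines; isolates identified on an automated MicroScan system before testing. MIC taken as lowest concentration giving total inhibition of bacterial growth, reported in μg/mL. S. aureus ATCC29213 run as the control strain.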

Enterococcus faecium [4] = experiment: Potency index, ratio of rade-zolid MIC to compound MIC for antibacterial activity against vancomycin-resistant Enterococcus faecium by CLSI protocol based broth liquid microdilution method; format: functional
Staphylococcus aureus [5] = experiment: Antibacterial activity against clinical isolates of methicillin-sensitive Staphylococcus aureus assessed as reduction in bacterial cell growth by CLSI protocol based broth microdilution method; format: functional; procedure, shortened: as §1
Enterococcus faecalis [6] = experiment: Antibacterial activity against linezolid-resistant Enterococcus faecalis assessed as complete reduction in bacterial cell growth by CLSI protocol based broth liquid microdilution method; format: functional; procedure, shortened: as §1
Staphylococcus aureus [7] = experiment: Antibacterial activity against methicillin-resistant Staphylococcus aureus assessed as complete reduction in bacterial cell growth by CLSI protocol based broth liquid microdilution method; format: functional; procedure, shortened: as §1
Enterococcus faecium [8] = experiment: Antibacterial activity against clinical isolates of vancomycin-resistant Enterococcus faecium assessed as complete reduction in bacterial cell growth by CLSI protocol based broth liquid microdilution method; format: functional; procedure, shortened: as §1
Enterococcus faecium [9] = experiment: Antibacterial activity against vancomycin-resistant Enterococcus faecium assessed as complete reduction in bacterial cell growth by CLSI protocol based broth liquid microdilution method; format: functional; procedure, shortened: as §1
Enterococcus faecalis [10] = experiment: Antibacterial activity against clinical isolates of linezolid-resistant Enterococcus faecalis assessed as complete reduction in bacterial cell growth by CLSI protocol based broth liquid microdilution method; format: functional; procedure, shortened: as §1
Staphylococcus aureus [11] = experiment: Antibacterial activity against Staphylococcus aureus ATCC 29213 assessed as complete reduction in bacterial cell growth by CLSI protocol based broth liquid microdilution method; format: functional; procedure, shortened: as §1
Enterococcus faecalis [12] = experiment: Potency index, ratio of rade-zolid MIC to compound MIC for antibacterial activity against linezolid-resistant Enterococcus faecalis by CLSI protocol based broth liquid microdilution method; format: functional
[13] = Stability in simulated gastric acid assessed as compound remaining at pH 1.2 incubated for 2 hrs; format: ADME; settings: read-out: Stability
[14] = Stability in simulated gastric acid assessed as compound remaining at pH 1.2 incubated for 1.5 hrs; format: ADME; settings: read-out: Stability
[15] = Stability in simulated gastric acid assessed as compound remaining at pH 1.2 incubated for 0.5 hrs; format: ADME; settings: read-out: Stability
HepG2 = experiment: Cytotoxicity against human HepG2 cells assessed as reduction in cell viability incubated for 48 hrs by MTT assay; format: cell-based; settings: HepG2, 48 h
Procedure, shortened: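 HepG2 cells were grown in RPMI1640 with 10% FBS and plated at about 4×10^4 cells/well in MEM. After 24 h at 37 °C in 5% CO2, compounds were added at the indicated final concentrations for 48 h. MTT was added (0.5 mg/mL final) for 4 h at 37 °C and the formazan dissolved in DMSO. Absorbance was read at 492 nm (630 nm reference). Each compound was tested three times; IC50 given as mean ± SD.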

[16] = Stability in simulated gastric acid assessed as compound remaining at pH 1.2 incubated for 1 hr; format: ADME; settings: read-out: Stability
[17] = Stability in human liver microsomes assessed as half life at 1.5 uM preincubated for 5 mins with NADPH and measured after 45 mins by LC/MS analysis; format: ADME, Microsome
Procedure, shortened: (§2)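 Compound solution at 1.5 µM with 0.75 mg/mL microsomes (before NADPH addition) was preincubated 5 min at 37 °C. Reactions were started with NADPH (6 mM stock). Samples were quenched with acetonitrile containing internal standard at 0, 5, 15, 30 and 45 min, then centrifuged, and the supernatant was diluted with water for LC/MS. Runs were in duplicate. T1/2 = ln2/k from the log-linear slope, and CLint was derived from T1/2.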

[18] = Stability in human liver microsomes assessed as intrinsic clearance at 1.5 uM preincubated for 5 mins with NADPH and measured after 45 mins by LC/MS analysis; format: ADME, Microsome; settings: read-out: CLH; procedure, shortened: as §2
MAO-A = biological target: T1, MAO-A (Homo sapiens, UniProt P21397); experiment: Inhibition of recombinant human MAO-A (active motif 31502) at 30 uM using luciferin as substrate incubated for 15 mins followed by substrate addition and measured after 60 mins by luminescence based method relative to control; settings: probe luciferin
T1 sequence (P21397 whole entry): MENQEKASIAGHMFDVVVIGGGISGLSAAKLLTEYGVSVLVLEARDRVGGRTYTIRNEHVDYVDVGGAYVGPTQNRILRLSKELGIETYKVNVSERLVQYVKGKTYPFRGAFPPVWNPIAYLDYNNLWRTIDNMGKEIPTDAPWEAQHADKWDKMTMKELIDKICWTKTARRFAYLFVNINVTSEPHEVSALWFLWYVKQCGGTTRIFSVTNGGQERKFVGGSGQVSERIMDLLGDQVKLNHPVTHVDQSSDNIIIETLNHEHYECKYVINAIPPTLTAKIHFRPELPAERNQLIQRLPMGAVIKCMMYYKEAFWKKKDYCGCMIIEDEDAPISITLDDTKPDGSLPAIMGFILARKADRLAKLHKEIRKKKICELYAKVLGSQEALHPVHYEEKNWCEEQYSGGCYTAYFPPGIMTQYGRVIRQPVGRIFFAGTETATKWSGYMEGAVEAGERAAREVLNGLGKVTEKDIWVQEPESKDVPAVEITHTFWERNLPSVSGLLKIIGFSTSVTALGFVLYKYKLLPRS
Procedure, shortened: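 Recombinant human MAO-A was measured with the MAO-Glo kit, modified. Compounds were in DMSO (1% DMSO final) and preincubated with enzyme 15 min at room temperature. Luciferin-derivative substrate was then added and the reaction run 60 min at room temperature. Luciferase detection reagent was added for 20 min and luminescence read. Buffer without enzyme served as the 100% inhibition control; DMSO alone as the no-inhibition control. Percent inhibition = (Max − signal)/(Max − Min)×100.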

[19] = Stability in human liver microsomes assessed as compound remaining at 1.5 uM preincubated for 5 mins with NADPH and measured after 45 mins by LC/MS analysis; format: ADME, Microsome; procedure, shortened: as §2
[20] = Solubility of compound in water by UV spectrophotometric analysis; format: physicochemical
Staphylococcus aureus [21] = experiment: Antibacterial activity against clinical isolates of methicillin-resistant Staphylococcus aureus assessed as complete reduction in bacterial cell growth by CLSI protocol based broth liquid microdilution method; format: functional; procedure, shortened: as §1

Compound	Ratio (Staphylococcus aureus [1])	Ratio (Staphylococcus aureus [2])	MIC (Staphylococcus aureus [3])	Ratio (Enterococcus faecium [4])	MIC (Staphylococcus aureus [5])	MIC (Enterococcus faecalis [6])	MIC (Staphylococcus aureus [7])	MIC (Enterococcus faecium [8])	MIC (Enterococcus faecium [9])	MIC (Enterococcus faecalis [10])	MIC (Staphylococcus aureus [11])	Ratio (Enterococcus faecalis [12])	remaining at 2 h [13]	remaining at 1.5 h [14]	remaining at 0.5 h [15]	IC50 (HepG2)	remaining at 1 h [16]	inhibition at 1 h, 30 µM (MAO-A)	other results
CC(=O)NC[C@H]1CN(c2ccc(-c3ccc(/C=N/N4CCOCC4)nc3)c(F)c2)C(=O)O1	2 - 4	2 - 4	0.25 µg/mL (≈ 0.566 µM)	2 - 4	0.25 to 0.5 µg/mL (≈ 0.566 to 1.13 µM)	0.25 µg/mL (≈ 0.566 µM)	0.125 µg/mL (≈ 0.283 µM)	1 µg/mL (≈ 2.27 µM)	0.25 µg/mL (≈ 0.566 µM)	0.25 to 0.5 µg/mL (≈ 0.566 to 1.13 µM)	0.125 µg/mL (≈ 0.283 µM)	2 - 4							
CC(=O)NC[C@H]1CN(c2ccc(-c3ccc(/C=N/N4CCN(C)CC4)c(O)c3)c(F)c2)C(=O)O1			0.12 µg/mL (≈ 0.256 µM)		0.5 to 1 µg/mL (≈ 1.06 to 2.13 µM)	0.25 µg/mL (≈ 0.532 µM)	0.125 µg/mL (≈ 0.266 µM)	1 µg/mL (≈ 2.13 µM)	0.25 µg/mL (≈ 0.532 µM)	1 µg/mL (≈ 2.13 µM)	0.125 µg/mL (≈ 0.266 µM)		5.3%	12.2%	69.8%	> 25 µM	35%		
CC(=O)NC[C@H]1CN(c2ccc(-c3ccc(/C=N/N4CCS(=O)(=O)CC4)nc3)c(F)c2)C(=O)O1	2 - 4	2 - 4	0.125 µg/mL (≈ 0.255 µM)	2 - 4	0.25 to 0.5 µg/mL (≈ 0.511 to 1.02 µM)	0.25 µg/mL (≈ 0.511 µM)	0.125 µg/mL (≈ 0.255 µM)	0.5 µg/mL (≈ 1.02 µM)	0.125 µg/mL (≈ 0.255 µM)	0.25 to 0.5 µg/mL (≈ 0.511 to 1.02 µM)	0.125 µg/mL (≈ 0.255 µM)	2 - 4	98.7%	99.2%	99.7%	> 25 µM	99.4%	72%	half-life at 1.5 µM ([17]; liver microsomes): 6.82 h; CLint scaled at 1.5 µM [18]: 4.25 mL/min/kg; remaining at 0.75 h, 1.5 µM ([19]; liver microsomes, read-out: Stability): 93%; solubility [20]: 68 µg/mL (≈ 139 µM)
CC(=O)NC[C@H]1CN(c2ccc(-c3ccc(/C=N/N4CC[S+]([O-])CC4)c(O)c3)c(F)c2)C(=O)O1			0.25 µg/mL (≈ 0.512 µM)		0.5 µg/mL (≈ 1.02 µM)	0.25 µg/mL (≈ 0.512 µM)	0.125 µg/mL (≈ 0.256 µM)	0.5 µg/mL (≈ 1.02 µM)	0.25 µg/mL (≈ 0.512 µM)	0.5 µg/mL (≈ 1.02 µM)	0.25 µg/mL (≈ 0.512 µM)							88%	MIC (Staphylococcus aureus [21]): 0.5 to 1 µg/mL (≈ 1.02 to 2.05 µM)
CC(=O)NC[C@H]1CN(c2ccc(-c3ccc(/C=N/N4CCSCC4)nc3)c(F)c2)C(=O)O1	2 - 4	2 - 4	0.25 µg/mL (≈ 0.546 µM)	2 - 4	0.25 to 0.5 µg/mL (≈ 0.546 to 1.09 µM)	0.25 µg/mL (≈ 0.546 µM)	0.125 µg/mL (≈ 0.273 µM)	1 µg/mL (≈ 2.19 µM)	0.25 µg/mL (≈ 0.546 µM)	0.5 µg/mL (≈ 1.09 µM)	0.125 µg/mL (≈ 0.273 µM)	2 - 4	98%	98.6%	99.4%	> 25 µM	99%	75%	t1/2 ([17]; microsomes, 0.75 h, 1.5 µM): 0.3207 h; CLint scaled at 1.5 µM [18]: 90.3 mL/min/kg; Stability ([19]; microsomes, 0.75 h, 1.5 µM): 0.62%; solubility [20]: 57 µg/mL (≈ 125 µM)
CC(=O)NC[C@H]1CN(c2ccc(-c3ccc(/C=N/N4CCOCC4)c(F)c3)c(F)c2)C(=O)O1			0.25 µg/mL (≈ 0.545 µM)			0.25 µg/mL (≈ 0.545 µM)	0.25 µg/mL (≈ 0.545 µM)		0.25 µg/mL (≈ 0.545 µM)		0.25 µg/mL (≈ 0.545 µM)							80%	
COC(=O)N1CCN(/N=C/c2ccc(-c3ccc(N4C[C@H](CNC(C)=O)OC4=O)cc3F)cc2O)CC1			0.5 µg/mL (≈ 0.974 µM)		2 µg/mL (≈ 3.89 µM)	0.5 µg/mL (≈ 0.974 µM)	0.5 µg/mL (≈ 0.974 µM)	2 µg/mL (≈ 3.89 µM)	0.5 µg/mL (≈ 0.974 µM)	2 µg/mL (≈ 3.89 µM)	0.5 µg/mL (≈ 0.974 µM)								MIC (Staphylococcus aureus [21]): 2 µg/mL (≈ 3.89 µM)
CC(=O)NC[C@H]1CN(c2ccc(-c3ccc(/C=N/N4CCS(=O)(=O)CC4)c(O)c3)c(F)c2)C(=O)O1			0.25 µg/mL (≈ 0.496 µM)		1 to 2 µg/mL (≈ 1.98 to 3.96 µM)	0.25 µg/mL (≈ 0.496 µM)	0.25 µg/mL (≈ 0.496 µM)	1 to 2 µg/mL (≈ 1.98 to 3.96 µM)	0.25 µg/mL (≈ 0.496 µM)	1 to 2 µg/mL (≈ 1.98 to 3.96 µM)	0.125 µg/mL (≈ 0.248 µM)							67%	
CC(=O)NC[C@H]1CN(c2ccc(N3CCOCC3)c(F)c2)C(=O)O1 [LINEZOLID]			1 µg/mL (≈ 2.96 µM)		1 to 4 µg/mL (≈ 2.96 to 11.9 µM)	> 16 µg/mL	1 µg/mL (≈ 2.96 µM)	1 to 4 µg/mL (≈ 2.96 to 11.9 µM)	2 µg/mL (≈ 5.93 µM)	> 16 µg/mL	1 µg/mL (≈ 2.96 µM)					> 25 µM			Stability ([17]; microsomes, 0.75 h, 1.5 µM): Stable
